# ERAP1 HTS inh: human ERAP1 aminopeptidase inhibitors, primary screen, biochemical, single point, plate reader | Endoplasmic reticulum aminopeptidase 1 (Homo sapiens), Q9NZ08 | recombinant ERAP1, Leu-AMC fluorescence, 60 min | inhibition, % at 10.7 µM | hit rate 0.15% among 340,000;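 active = mean replicate inhibition of at least 30%, or all replicates individually reaching that 30% level; inactive = mean below 30% and not every replicate reaching it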;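 also: 0% = neutral control wells and 100% = L-leucinethiol positive control wells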
# Target sequence (Q9NZ08 whole entry, looked up): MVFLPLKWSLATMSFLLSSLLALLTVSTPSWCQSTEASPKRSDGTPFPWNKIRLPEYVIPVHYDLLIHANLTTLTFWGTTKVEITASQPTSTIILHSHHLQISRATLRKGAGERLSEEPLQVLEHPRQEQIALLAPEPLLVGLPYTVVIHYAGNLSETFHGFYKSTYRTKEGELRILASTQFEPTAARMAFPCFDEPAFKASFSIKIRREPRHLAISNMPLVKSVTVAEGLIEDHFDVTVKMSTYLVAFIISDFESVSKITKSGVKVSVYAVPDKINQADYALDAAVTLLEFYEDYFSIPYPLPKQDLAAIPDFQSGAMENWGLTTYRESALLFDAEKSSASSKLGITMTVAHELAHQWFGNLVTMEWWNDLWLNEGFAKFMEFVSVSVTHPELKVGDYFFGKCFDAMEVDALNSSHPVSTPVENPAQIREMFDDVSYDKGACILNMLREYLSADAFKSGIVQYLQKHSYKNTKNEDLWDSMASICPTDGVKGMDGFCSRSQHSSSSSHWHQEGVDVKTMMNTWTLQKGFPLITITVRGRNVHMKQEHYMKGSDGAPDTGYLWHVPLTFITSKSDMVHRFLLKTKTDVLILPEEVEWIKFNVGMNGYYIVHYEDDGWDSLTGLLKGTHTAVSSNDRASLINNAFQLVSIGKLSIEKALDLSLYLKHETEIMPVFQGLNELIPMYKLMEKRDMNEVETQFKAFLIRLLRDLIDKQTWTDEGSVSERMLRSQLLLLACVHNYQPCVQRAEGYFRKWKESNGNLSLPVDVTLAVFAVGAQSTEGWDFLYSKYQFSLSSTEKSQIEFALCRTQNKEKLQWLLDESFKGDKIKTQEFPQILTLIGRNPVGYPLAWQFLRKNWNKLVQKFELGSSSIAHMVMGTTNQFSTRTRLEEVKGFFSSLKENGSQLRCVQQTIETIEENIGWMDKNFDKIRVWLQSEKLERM
# S100A4 inh HTS: inhibitors of S100A4-myosin IIA peptide binding, primary screen, biochemical, fluorescence polarization, TAMRA-MyoIIA peptide; Protein S100-A4 (Homo sapiens), P26447; AID 652163, 2013; inhibition, % at 10.7 µM; hit rate 0.14% among 360,000;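 active = mean inhibition of at least 70% across replicates, with every replicate also reaching that level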
#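 Assay system: human S100A4 monomer with TAMRA-labelled myosin IIA peptide / Buffer or medium: Calcium-containing HEPES buffer, pH 7.2 / Reagent: TAMRA-labelled myosin IIA heavy-chain peptide probe, 5 nM / Compound: one dose per compound / Timing: polarization read 5 min after assay mix addition, stable 5–60 min / Benchmarks: neutral control DMSO, positive control TFP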
# MLL AF4-AF9 inh: inhibitors of AF4 peptide binding to AF9, primary screen, biochemical, AlphaScreen, biotin-AF4 peptide, FLAG-AF9, single point. inhibition, % at 10 µM. hit rate 0.47% among 350,000;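 active = every replicate reaching a set inhibition limit, whatever the replicate mean, cut at about 25% in these data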;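 also: 0% = plate neutral control median and 100% = total signal loss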
# rRNA inh HTS: reduced GFP signal of wild-type E. coli, primary screen, bacterial rRNA inhibitor project, GFP/RFP fluorescence, OD600, single point; E. coli WT GFP vs humanized-ribosome RFP mutants, 24 h; stronger effect = lower value; DMSO median 0, no signal -100; GFP signal change (wild-type ribosome), % (concentration not given with the values); hit rate 1.6% among 350,000;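 active = significant combined selectivity score with lowered wild-type GFP, culture density cut under 30%, mutant RFP and density less affected; inactive = any of these conditions unmet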
# SIRT5 block: SIRT5 desuccinylase inhibitors, primary screen, biochemical, fluorescence imaging, single point, set 5; NAD-dependent protein deacylase sirtuin-5, mitochondrial (Homo sapiens), Q9NXA8; Purified SirT5, succinyl-peptide AMC, trypsin-coupled fluorescence; inhibition, % at 15 µM; hit rate 1.1% among 330,000; AID 652115, 2013; in the data active = inhibition above about 15%
# E-sel inducer: E-selectin induction in HUVECs, primary screen, imaging, HUVEC, immunofluorescence imaging, single point; P16581; normalized: neutral wells 0, TNF-alpha wells 100; activation, % at 7.58 µM; hit rate 0.37% among 260,000; AID 686992, 2013;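 active = mean E-selectin-positive cell signal at least 10% of the positive control, reached in at least 60% of replicates, without over 20% cell loss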
#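 Test system – human umbilical vein endothelial cells (HUVEC), E-selectin induction · Input – 3,000 HUVEC seeded per well · Buffer or medium – EGM-2, gelatin · Compound dosing – single-point compound dose · Detection – immunofluorescence imaging · Measure – percent E-selectin-positive cells · Controls – TNF-alpha high, DMSO low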
# Starred values were filed as active, the others as inactive; · = not tested or not shown. An excerpt weighted towards active compounds, which were near 3.4% of everything screened.
SMILES,ERAP1 HTS inh,S100A4 inh HTS,MLL AF4-AF9 inh,rRNA inh HTS,SIRT5 block,E-sel inducer
Nc1cc(Cl)ccc1Oc1ccc2ccccc2c1,-0.4,-2.3,-51.3,-24.0*,2.0,·
CO[C@H]1CN(C)C(=O)c2cc(NC(=O)CC(F)(F)F)ccc2OC[C@H](C)N(C(=O)C2CCCCC2)C[C@H]1C,-2.4,-29.4,-4.1,0.6,2.2,0.0
Cc1noc(C)c1S(=O)(=O)N(C)C[C@@H]1Oc2ccc(NS(=O)(=O)c3cccs3)cc2CC(=O)N([C@@H](C)CO)C[C@H]1C,-1.0,4.3,25.6*,-0.3,5.2,-0.4
C[C@H](CO)N1C[C@H](C)[C@@H](CN(C)C)OCCCC[C@H](C)Oc2ccc(NS(=O)(=O)c3ccc(Cl)cc3)cc2C1=O,9.5,9.4,-7.2,2.7,6.5,0.4
O=C(N[C@@H]1C=C[C@H](CC(=O)N2CCCCC2)O[C@@H]1CO)c1cccc(F)c1,0.7,33.4,-19.8,3.4,-0.8,0.6
CC(C)NC(=O)Nc1ccc2c(c1)C(=O)N([C@H](C)CO)C[C@H](C)[C@H](CN(C)C(=O)Cc1ccccc1)OCCCC[C@H](C)O2,0.0,5.9,1.5,-1.8,19.5*,0.8
Cc1cc(/C=C2\SC(=O)N(C)C2=O)c(C)n1-c1ccc(O)cc1,6.8,-3.3,9.8,-32.2,0.2,0.0
C[C@H]1CN([C@@H](C)CO)C(=O)Cc2cc(NC(=O)Nc3ccc(C(F)(F)F)cc3)ccc2O[C@H]1CN(C)Cc1ccc(C(=O)Nc2ccccc2N)cc1,-2.4,-0.7,-5.9,0.6,20.4*,12.0
C[C@@H]1CN([C@@H](C)CO)C(=O)c2cc(NC(=O)c3ccncc3)ccc2O[C@@H](C)CCCCO[C@@H]1CN(C)C(=O)Nc1ccc(C(F)(F)F)cc1,-1.8,10.5,-2.5,2.1,2.7,0.3
Cc1cc(C(=O)Nc2sc3c(c2C#N)CCCC3)no1,1.4,1.2,-20.1,-31.2*,-1.3,·
O=C(NCCc1ccc(Cl)cc1)C1CCC(=O)N(C2CCCCCC2)C1 (centres undefined),-0.9,-2.0,6.1,-6.3,24.8*,-0.3
COc1ccc(C)cc1NC(=O)CCN1CC(C)OC(C)C1 (centres undefined),-0.4,-1.1,-0.4,19.1,23.4*,·
COc1ccc(CNC(=O)c2cc3c(c(-c4cccc(-c5cccc(C#N)c5)c4)n2)[C@H](CCO)N([S@@](=O)C(C)(C)C)C3)cc1,-0.3,4.1,9.5,-52.4,0.8,54.5*
COc1ccc(C2c3ccc4ccccc4c3Oc3ncn(CCO)c(=N)c32)cc1OC (centres undefined),-1.7,-4.3,·,-3.4,6.9,·
CN(C)CC(=O)N[C@H]1C[C@@H]2O[C@H](CO)CC[C@@H]2O[C@@H]1CCc1ccc(C2=CCCCC2)cc1,0.0,-2.1,12.5,·,-9.0,·
CCC(=O)Nc1ccc2c(c1)C(=O)N(C)C[C@H](OC)[C@@H](C)CN(C(=O)c1ccccn1)[C@H](C)CO2,5.2,4.4,31.7*,1.9,2.1,0.0
CCc1cccc(NC(=O)CCC(=O)N2CCSc3ccccc32)c1,0.9,-0.5,-3.6,-23.6*,0.9,0.6
C[C@@H]1CN(C)C(=O)c2cccc(N)c2O[C@H]1CN(C)C(=O)OC(C)(C)C,·,·,·,0.5,·,·
C[C@@H]1CN([C@H](C)CO)C(=O)c2cc(-c3cccnc3)cnc2O[C@@H]1CN(C)Cc1ccccc1,·,·,·,5.1,·,-0.1
O=C(N/N=C/c1ccc(Br)cc1)c1ccccc1-n1cccc1,2.8,-6.5,-11.4,-41.2*,1.9,·
Cc1oc(-c2ccc(Cl)cc2)nc1CN1CCCC(C(=O)N2CCOCC2)C1 (centres undefined),-1.7,1.5,1.5,11.0,21.5*,3.6
CN(C)C(=O)[C@H]1[C@H](CO)[C@H]2Cn3c(ccc(C4=CCCC4)c3=O)[C@H]2N1Cc1ccccn1,0.9,5.0,-1.1,1.5,7.4,-0.1
CCOC(=O)c1c(CSC(=N)N)n(-c2ccccc2)c2cc(Br)c(OC(C)=O)cc12,-4.6,-2.1,16.0,-42.9*,-3.5,1.3
CC(C)CC#Cc1ccc2c(c1)O[C@H](CN(C)C(=O)C1CCC1)[C@@H](C)CN([C@@H](C)CO)S2(=O)=O,0.9,0.8,6.4,-14.1,5.6,5.8
O=C(Nc1ccc(F)cc1)N1C[C@@H]2[C@H](c3ccccc31)[C@@H](CO)N2C(=O)Cc1cccnc1,-0.4,2.8,-0.6,2.5,-0.1,-0.3
SMILES,ERAP1 HTS inh,S100A4 inh HTS,MLL AF4-AF9 inh,rRNA inh HTS,SIRT5 block,E-sel inducer
C[C@@H]1CN([C@H](C)CO)C(=O)c2cc(NS(=O)(=O)c3ccc(Cl)cc3)ccc2O[C@H]1CN(C)Cc1ccc2c(c1)OCO2,-2.3,-2.7,0.7,-5.2,19.7*,-0.1
Cn1c(CCC(=O)Nc2cc(S(C)(=O)=O)ccc2Cl)nc2cc(S(=O)(=O)N3CCOCC3)ccc21,62.6*,-5.1,0.8,-1.2,7.2,9.7
CCOC(=O)CSc1nnc(-c2cc(OC)c(OC)c(OC)c2)o1,20.8,-4.0,-0.9,0.5,-4.7,4.8
O=C(Cc1coc2cc(O)ccc12)N1CCN(S(=O)(=O)c2ccc(Br)cc2)CC1,1.8,-7.4,1.2,-19.9*,-0.9,·
Cc1cc(-c2nn(-c3ccccc3F)cc2CN2CCN(c3ccncc3)CC2)c(C)s1,2.8,-17.9,32.3*,-49.5,-2.9,·
O=C(c1ccc(F)cc1)N1CCOCC1,-0.9,-2.9,-0.9,21.1,21.7*,·
CCOC(=O)Cn1cc(C#N)c2cccc(CC)c21,-3.6,8.6,-2.1,-12.8,23.9*,-0.2
O=[N+]([O-])c1c(C(Cl)Cl)nn(-c2ccccc2)c1N1CCCC1,-3.0,6.1,22.0,-43.4*,2.0,·
O=C(Cc1ccc([N+](=O)[O-])cc1)Nc1cc(C(F)(F)F)cc(C(F)(F)F)c1,5.3,-5.5,1.7,-29.0*,-4.2,0.1
O=C(C[C@@H]1CC[C@@H]2[C@H](COC[C@H](O)CN2C(=O)Nc2cc(Cl)cc(Cl)c2)O1)N1CCOCC1,·,·,·,-50.5,·,0.2
COC(=O)[C@@H]1[C@@H](CO)[C@@H]2Cn3c(ccc(-c4cccc(F)c4)c3=O)[C@@H]2N1Cc1ccncc1,-10.2,-10.9,-1.1,-1.7,-7.7,0.9
CCCC(=O)N1CC2(C1)CN(C(=O)C1CCC1)[C@H](CO)c1[nH]c3cc(OC)ccc3c12,0.5,5.8,4.5,0.2,-1.0,0.3
COc1ccccc1NC(=O)N[C@H]1CC[C@@H](CCNS(=O)(=O)c2ccc(F)cc2)O[C@@H]1CO,3.3,7.9,1.4,-1.2,19.5*,-2.9
CCN(CC)S(=O)(=O)c1cccc2cccnc12,·,·,·,·,·,0.8
COc1cc(-c2nnc(SCC(=O)c3ccccc3)o2)cc(OC)c1OC,1.6,4.7,-63.8,-24.6*,-9.1,·

# Bioassay records (PubChem BioAssay)
